Experimental data reported in ChEMBL document CHEMBL1124349, “Novel benzodiazepine receptor partial agonists: oxadiazolylimidazobenzodiazepines” (J Med Chem, 1989).

Key:
[1] = target: GABA-A receptor; anion channel; assay: Inhibition of radiolabeled antagonist [3H]-Ro- 15-1788 binding to benzodiazepine receptor from rat cortical membranes; format: cell membranes, Membrane
Outline: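 Rat (Sprague–Dawley, 250-300 g) cortical membranes, water-washed and frozen at -20 °C ≥18 h, then washed repeatedly in Krebs/HEPES pH 7.4. Nonspecific binding with 3 μM clonazepam. Filtration, scintillation counting.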

[2] = target: GABA-A receptor; anion channel (Rattus norvegicus) (UniProt O09028+P15431+P18506+P18508+P19969+P20236+P23574+P23576+P28471+P28473+P30191+P62813+P63079+P63138+Q91ZM7+Q9ES14); assay: Ratio of binding affinity to the GABA-A receptor in the presence and absence of GABA; format: protein-complex assay
Outline: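 [3H]-Ro 15-1788 displacement in washed rat cortical membranes (Krebs/HEPES pH 7.4, nipecotic acid 10^-4 M, 30 °C, 60 min) run with and without GABA at 0.3 mM. Nonspecific binding was defined by 3 μM clonazepam, and read-out was filtration with scintillation counting. The value is the ratio of the affinities obtained with GABA and without it.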

Compound | IC50 [1] [nM] | GABA shift [2]
CCc1noc(-c2ncn3c2CN=C(c2ccccc2Cl)c2cc(Cl)ccc2-3)n1 | 25 | 2.11
CCCc1noc(-c2ncn3c2CN=C(c2ccccc2)c2ccccc2-3)n1 | 43 | 1.8
CCCc1nc(-c2ncn3c2CN=C(c2ccccc2)c2cc(Cl)ccc2-3)no1 | 45 | 2.22
CC(C)(C)OC(=O)c1ncn2c1C1CCCN1C(=O)c1c(Br)cccc1-2 (stereo not given) | 0.6 | 1.34
CCCc1nc(-c2ncn3c2CN(C)C(=O)c2cc(F)ccc2-3)no1 | 27 | 1.96
CCc1nc(-c2ncn3c2CN=C(c2ccccc2Cl)c2cc(Cl)ccc2-3)no1 | 9.4 | 1.86
CCCc1noc(-c2ncn3c2CN(C)C(=O)c2c(F)cccc2-3)n1 | 24 | 1.94
Cc1nc(-c2ncn3c2CN=C(c2ccccc2Cl)c2ccccc2-3)no1 | 6.7 | 1.35
CCCc1noc(-c2ncn3c2CN(C)C(=O)c2ccccc2-3)n1 | 120 | 2.08
CC(C)c1noc(-c2ncn3c2CN=C(c2ccccc2Cl)c2ccccc2-3)n1 | 31 | 1.83
CCCc1nc(-c2ncn3c2CN(C)C(=O)c2c(F)cccc2-3)no1 | 14 | 1.7
CC(C)c1noc(-c2ncn3c2CN=C(c2ccccc2)c2ccccc2-3)n1 | 52 | 1.7
CC(C)c1nc(-c2ncn3c2CN=C(c2ccccc2)c2ccccc2-3)no1 | 18 | 2.57
CC(C)c1noc(-c2ncn3c2CN(C)C(=O)c2cc(F)ccc2-3)n1 | 100 | 1.86
Cc1nc(-c2ncn3c2CN=C(c2ccccc2)c2c(F)cccc2-3)no1 | 2.4 | 1.68
Cc1nc(-c2ncn3c2CN(C)C(=O)c2ccccc2-3)no1 | 27 | 1.28
CC(C)c1noc(-c2ncn3c2CN=C(c2ccccc2)c2cc(Cl)ccc2-3)n1 | 120 | 1.06
CC(C)c1nc(-c2ncn3c2CN=C(c2ccccc2)c2c(F)cccc2-3)no1 | 6.1 | 2.08
CC(C)c1nc(-c2ncn3c2CN(C)C(=O)c2cc(F)ccc2-3)no1 | 43 | 2.76
Cc1nc(-c2ncn3c2CN=C(c2ccccc2)c2c(Cl)cccc2-3)no1 | 1.3 | 1.44
CCCc1nc(-c2ncn3c2CN=C(c2ccccc2)c2c(F)cccc2-3)no1 | 5.3 | 2.06
CC(C)c1nc(-c2ncn3c2CN=C(c2ccccc2)c2cc(Cl)ccc2-3)no1 | 53 | 2.89

Compound | IC50 [1] [nM] | GABA shift [2]
Cc1noc(-c2ncn3c2CN(C)C(=O)c2cc(F)ccc2-3)n1 | 50 | 1.47
CCc1noc(-c2ncn3c2CN(C)C(=O)c2cc(Cl)ccc2-3)n1 | 600 | 0.91
CCc1nc(-c2ncn3c2CN(C)C(=O)c2c(F)cccc2-3)no1 | 15 | 1.44
Cc1nc(-c2ncn3c2CN(C)C(=O)c2c(F)cccc2-3)no1 | 11 | 1.65
CC(C)c1noc(-c2ncn3c2CN(C)C(=O)c2c(Cl)cccc2-3)n1 | 14 | 1.86
CCc1noc(-c2ncn3c2CN=C(c2ccccc2)c2c(F)cccc2-3)n1 | 9.8 | 2.31
Cc1noc(-c2ncn3c2CN(C)C(=O)c2c(Cl)cccc2-3)n1 | 8.1 | 1.51
Cc1noc(-c2ncn3c2CN(C)C(=O)c2c(F)cccc2-3)n1 | 22 | 1.85
CC(C)c1noc(-c2ncn3c2CN(C)C(=O)c2c(F)cccc2-3)n1 | 67 | 2.31
CCc1nc(-c2ncn3c2CN(C)C(=O)c2cc(F)ccc2-3)no1 | 27 | 1.84
CCc1noc(-c2ncn3c2CN=C(c2ccccc2)c2ccccc2-3)n1 | 19 | 1.2
CCCc1noc(-c2ncn3c2CN=C(c2ccccc2)c2cc(Cl)ccc2-3)n1 | 120 | 2.57
CCc1nc(-c2ncn3c2CN=C(c2ccccc2Cl)c2ccccc2-3)no1 | 13 | 1.48
CCc1noc(-c2ncn3c2CN(C)C(=O)c2c(F)cccc2-3)n1 | 42 | 2.4
Cc1noc(-c2ncn3c2CN=C(c2ccccc2)c2c(Cl)cccc2-3)n1 | 3.4 | 1.67
CC(C)c1nc(-c2ncn3c2CN=C(c2ccccc2Cl)c2ccccc2-3)no1 | 14 | 1.64
CCCc1nc(-c2ncn3c2CN=C(c2ccccc2)c2c(Cl)cccc2-3)no1 | 3.9 | 1.7
O=C(OCC1CC1)c1ncn2c1C1CCN1C(=O)c1c(Cl)cccc1-2 (stereo not given) | 4.2 | 1.7
CCc1noc(-c2ncn3c2CN(C)C(=O)c2c(Cl)cccc2-3)n1 | 9.7 | 1.43
CC(C)c1noc(-c2ncn3c2CN=C(c2ccccc2)c2c(Cl)cccc2-3)n1 | 7.2 | 1.91
Cc1nc(-c2ncn3c2CN=C(c2ccccc2)c2ccccc2-3)no1 | 7 | 1.56
CC(C)c1nc(-c2ncn3c2CN(C)C(=O)c2c(Cl)cccc2-3)no1 | 3.6 | 2.37

Compound | IC50 [1] [nM] | GABA shift [2]
Cc1nc(-c2ncn3c2CN=C(c2ccccc2Cl)c2cc(Cl)ccc2-3)no1 | 20 | 1.83
CCc1nc(-c2ncn3c2CN(C)C(=O)c2ccccc2-3)no1 | 22 | 1.8
Cc1noc(-c2ncn3c2CN=C(c2ccccc2)c2c(F)cccc2-3)n1 | 8.3 | 1.84
Cc1noc(-c2ncn3c2CN=C(c2ccccc2)c2cc(Cl)ccc2-3)n1 | 180 | 1.84
CCc1noc(-c2ncn3c2CN(C)C(=O)c2ccccc2-3)n1 | 51 | 1.79
CCCc1nc(-c2ncn3c2CN=C(c2ccccc2Cl)c2ccccc2-3)no1 | 12 | 1.68
CCc1nc(-c2ncn3c2CN=C(c2ccccc2)c2c(F)cccc2-3)no1 | 7.5 | 1.82
Cc1nc(-c2ncn3c2CN=C(c2ccccc2)c2cc(Cl)ccc2-3)no1 | 71 | 1.17
CCc1noc(-c2ncn3c2CN(C)C(=O)c2cc(F)ccc2-3)n1 | 105 | 2.34
Cc1nc(-c2ncn3c2CN(C)C(=O)c2cc(F)ccc2-3)no1 | 21 | 1.53
Cc1noc(-c2ncn3c2CN=C(c2ccccc2Cl)c2ccccc2-3)n1 | 31 | 1.29
CC(C)c1nc(-c2ncn3c2CN(C)C(=O)c2ccccc2-3)no1 | 53 | 2.4
CC(C)c1nc(-c2ncn3c2CN=C(c2ccccc2Cl)c2cc(Cl)ccc2-3)no1 | 12 | 2.79
CC(C)c1noc(-c2ncn3c2CN=C(c2ccccc2Cl)c2cc(Cl)ccc2-3)n1 | 45 | 1.81
CCCc1noc(-c2ncn3c2CN=C(c2ccccc2)c2c(Cl)cccc2-3)n1 | 5.2 | 1.85
CC(C)c1noc(-c2ncn3c2CN(C)C(=O)c2ccccc2-3)n1 | 105 | 2.19
CCc1nc(-c2ncn3c2CN(C)C(=O)c2c(Cl)cccc2-3)no1 | 6.4 | 1.12
CCCc1noc(-c2ncn3c2CN(C)C(=O)c2c(Cl)cccc2-3)n1 | 6 | 1.53
CCCc1nc(-c2ncn3c2CN=C(c2ccccc2Cl)c2cc(Cl)ccc2-3)no1 | 8.2 | 1.81
CC(C)c1nc(-c2ncn3c2CN(C)C(=O)c2c(F)cccc2-3)no1 | 19 | 1.97
CCCc1noc(-c2ncn3c2CN(C)C(=O)c2cc(F)ccc2-3)n1 | 42 | 2
